# Results from different studies.
# Lines come from different studies, so protocols differ.
# Target: Serine/threonine-protein kinase 38-like (STK38L, Homo sapiens, UniProt Q9Y2H1)
Compound,test,system,setting,quantity,result
Cc1c(C(=O)O)cc(-c2ccc(C3CCNCC3)cc2)c2ccc(-c3ccc(C(F)(F)F)cc3)cc12,"binding, competition with immobilised ligand",,1 µM,remaining binding,100%
Cn1c2c(c3ccccc31)C(C#N)C(C)(C)NC2=O (centres unmarked),"thermal stability, DSF",,10 µM,ΔTm,0 °C
CN(C)C(=O)Cn1cc(-c2nc([C@@](C)(c3ccc(-c4cnc(N)nc4)cc3)C3CC3)no2)cn1,"binding, competition with immobilised ligand",,1 µM,remaining binding,91%
Cc1ccc(C(=O)Nc2ccc(CN3CCN(C)CC3)c(C(F)(F)F)c2)cc1C#Cc1cnc2cccnn12,enzyme activity,,23.5 nM,remaining activity,99%
CNc1cc(Oc2cc(C(=O)Nc3cc(N4CCN(C)CC4)cc(C(F)(F)F)c3)ccc2C)ncn1,"target engagement in cells, inhibitor, chemoproteomics",Huh-7,1 µM,inhibition,-35.6%
N#CC1c2c([nH]c3c(Cl)c(Cl)ccc23)C(=O)NC12CCCCC2 (racemic),"thermal stability, DSF",,10 µM,ΔTm,0.2 °C
CC(C)(O)[C@H]1CC[C@H](Nc2ccc3ncc(-c4cccc(C(F)(F)F)c4)n3n2)CC1,"enzyme activity, inhibitor",,1 µM,remaining activity,91.9%
CN(C(=O)c1ccccc1)c1cc(N(C)c2ccc3c(c2)CCc2ccc(C(=O)NCCN4CCOCC4)cc2C3=O)ccc1F,"cell-free assay, competition with immobilised ligand",,1 µM,remaining binding,47%
Cn1c2c(Cl)c(Cl)ccc2c2cc[nH]c(=O)c21,"thermal stability, DSF",,10 µM,ΔTm,0 °C
CCN1CCN(Cc2ccc(NC(=O)c3ccc(C)c(Oc4ccnc5[nH]ccc45)c3)cc2C(F)(F)F)CC1,"target engagement in cells, inhibitor, chemoproteomics",Huh-7,1 µM,inhibition,-11.8%
Cc1sc(C(=O)NC2COC2)cc1-n1cc(NC(=O)Nc2c(F)cccc2Cl)cn1,"enzyme activity, inhibitor",,10 µM,remaining activity,95.1%
CS(=O)(=O)N1CCCC(NC(=O)[C@H](CCC2CCCCC2)NC(=O)c2ccc(CNc3ncnc4c3nnn4-c3ccccc3)cc2)C1 (some centres unmarked),"binding, competition with immobilised ligand",,1 µM,remaining binding,24%
Cn1c2c(Cl)c(Cl)ccc2c2cn[nH]c(=O)c21,"thermal stability, DSF",,10 µM,ΔTm,0.1 °C
CN(C)c1ncc(F)c(-c2cnn3ncccc23)n1,binding,,1 µM,remaining binding,100%
COc1cc(-c2cc(-c3ccc(N4CCNCC4)cc3)cnc2C)cc(OC)c1OC,"enzyme activity, inhibitor",,0.1 µM,inhibition,0%
O=C(O)[C@@H]1[C@@H](Cn2nnc3ccccc3c2=O)CC[C@H]1C(=O)c1ccc(OCCC2CCOCC2)cc1,"binding, competition with immobilised ligand",,1 µM,remaining binding,100%
Cn1c2c(Cl)c(Cl)ccc2c2cc(N)[nH]c(=O)c21,"thermal stability, DSF",,10 µM,ΔTm,0.3 °C
NS(=O)(=O)c1cc(NC(=O)Cc2ccccc2)ccc1Oc1cccc(Cl)c1,"cell-free assay, competition with immobilised ligand",,1 µM,remaining binding,100%
CCN1CCC2(CC1)NC(=O)c1c(c3ccc(Cl)c(Cl)c3n1C)C2C#N (racemic),"thermal stability, DSF",,10 µM,ΔTm,0 °C
O=C(Nc1cnn(-c2csc(C(=O)NC3COC3)c2)c1)Nc1c(F)cccc1Cl,"enzyme activity, inhibitor",,5 µM,remaining activity,94.8%
